Measured values from ChEMBL document CHEMBL4373680, “Small antibacterial molecules highly active against drug-resistant Staphylococcus aureus” (Medchemcomm, 2019).

How the values were obtained:
[1] = test system: Staphylococcus aureus; test: Antibacterial activity against vancomycin-resistant Staphylococcus aureus clinical isolate 4 after 24 hrs by tecan plate reader analysis; type: functional; conditions: clinical isolate 4, 24 h
Summary of the method: (§1)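 Colony grown 24 h on NB agar at 37 °C, then 6 h in nutrient broth to mid-log (10⁸ CFU/mL by drop plating), diluted to 10⁵ CFU/mL in Mueller Hinton broth; added 9:1 to two-fold serial compound dilutions in MHB. Incubated 24 h, 37 °C; OD600 read. Triplicate per concentration, experiment run twice; MIC taken from the range of triplicate OD values.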

[2] = test system: Pseudomonas aeruginosa; test: Antibacterial activity against Pseudomonas aeruginosa MTCC 424 after 24 hrs by tecan plate reader analysis; type: functional; conditions: MTCC 424, 24 h
Summary of the method: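 Broth microdilution MIC. Glycerol stocks grown on MacConkey agar 24 h at 37 °C, then a single colony in nutrient broth 6 h to mid-log (~10⁸ CFU/mL). Cells diluted to 10⁵ CFU/mL in Mueller Hinton broth and added to two-fold compound dilutions. Incubated 24 h at 37 °C, OD600 read. Triplicate wells, experiment run twice.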

[3] = test system: Staphylococcus aureus; test: Antibacterial activity against methicillin-resistant Staphylococcus aureus ATCC 33591 after 24 hrs by tecan plate reader analysis; type: functional; conditions: ATCC 33591, 24 h; summary of the method: as §1
[4] = test system: Staphylococcus aureus; test: Induction of membrane permeabilization in Staphylococcus aureus ATCC 33591 assessed as increase in fluorescence intensity measured upto 28 mins by propidium iodide staining based fluorescence spectroscopic technique; type: functional, organism-based
Summary of the method: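 Mid-log MRSA washed in 5 mM HEPES and resuspended in 1:1 HEPES (5 mM) and glucose (5 mM). Propidium iodide added at 10 µM final. Baseline fluorescence (ex 535/em 617 nm) read 4 min, compound in water added, read to 28 min. Water control; triplicates averaged.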

[5] = test system: MDCK; test: Cytotoxicity against dog MDCK cells up to 128 ug/ml after 24 hrs by alamar blue assay; type: cell-based, Canis lupus familiaris
Summary of the method: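 About 10⁴ cells/well in DMEM with 10% FBS. Medium replaced with two-fold compound dilutions and incubated 24 h at 37 °C, 5% CO₂. Alamar Blue added for a further 4 h, absorbance 570 nm (600 nm reference). Viability normalized to untreated and 0.1% Triton-X wells. Triplicates; sigmoidal fit gives the 50% viability concentration.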

[6] = test system: Staphylococcus aureus; test: Bactericidal activity against planktonic phase of methicillin-resistant Staphylococcus aureus ATCC 33591 assessed as log reduction in bacterial colony forming units at 32 ug/ml incubated for 8 hrs followed by plating on agar plate for 24 hrs by time-kill kinetic assay; type: functional
Summary of the method: (§2)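 Time-kill: 6 h mid-log culture diluted to 10⁵ CFU/mL in MHB, incubated at 37 °C with compound at […]; 0.9% saline control. Aliquots at 1, 2, 4, 6, 8 and 12 h ten-fold diluted in saline, plated on NB agar 24 h at 37 °C; colonies counted, log scale.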

[7] = test system: MDCK; test: Cytotoxicity against dog MDCK cells assessed as cell survival at 32 ug/ml after 24 hrs by calcein AM/propidium iodide staining based fluorescence microscopy analysis; parameters: species or system Canis lupus familiaris
Summary of the method: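 MDCK at about 10⁴ cells/well exposed to 32 µg/mL compound for 24 h at 37 °C, 5% CO₂. Untreated and 0.1 vol% Triton-X controls. Stained with calcein AM (2 µM) and PI (4.5 µM) for 15 min at 37 °C, PBS-washed, imaged by fluorescence microscopy at 50×.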

[8] = Ratio of EC50 for human A549 cells to MIC for vancomycin-resistant Staphylococcus aureus clinical isolate 2; type: toxicity
[9] = test system: Staphylococcus aureus; test: Antibiofilm activity against Staphylococcus aureus ATCC 33591 assessed as reduction in biofilm biomass at 16 to 64 ug/ml incubated for 24 hrs followed by plating on agar plate for 24 hrs by crystal violet staining assay relative to control; type: functional
Summary of the method: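 Coverslip biofilms grown 24 h at 37 °C in nutrient broth with 1% glucose and 1% NaCl, then treated with compound for 24 h. PBS-washed and air-dried, stained with 0.1% w/v crystal violet for 5-10 min, washed, stain recovered in 95% ethanol, OD 522 nm read. Two experiments, mean with standard deviation.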

[10] = test system: Staphylococcus aureus; test: Bactericidal activity against planktonic phase of methicillin-resistant Staphylococcus aureus ATCC 33591 assessed as log reduction in bacterial colony forming units at 16 ug/ml incubated for 6 hrs followed by plating on agar plate for 24 hrs by time-kill kinetic assay; type: functional; summary of the method: as §2
[11] = test system: Staphylococcus aureus; test: Antibiofilm activity against Staphylococcus aureus ATCC 33591 assessed as bacterial cell viability by measuring log reduction in bacterial colony forming units at 16 ug/ml incubated for 24 hrs followed by plating on agar plate for 24 hrs; type: functional
Summary of the method: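 Mid-log MRSA diluted to 10⁵ CFU/mL in nutrient broth with 1% glucose and 1% NaCl. Biofilms grown on glass coverslips 24 h at 37 °C, static. PBS-washed biofilms treated with compound in biofilm medium 24 h at 37 °C, static; medium-only control. Cells detached with trypsin-EDTA (1:4 in saline) for 15 min, ten-fold diluted, plated on NB agar 24 h; viable counts compared with untreated.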

[12] = test system: Staphylococcus aureus; test: Antibacterial activity against vancomycin-resistant Staphylococcus aureus clinical isolate 1 after 24 hrs by tecan plate reader analysis; type: functional; conditions: clinical isolate 1, 24 h; summary of the method: as §1
[13] = test system: Staphylococcus aureus; test: Antibacterial activity against Staphylococcus aureus ATCC 33591 using compound preincubated with human 50% serum for 3 hrs and measured after 24 hrs by tecan-plate reader analysis; type: functional
Summary of the method: (§3)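 Compound mixed 1:1 with human plasma, human serum or mouse liver homogenate (50%) and held 3 h at 37 °C. Saline and PBS incubations served as controls. Mixtures two-fold diluted (saline for plasma/serum, PBS for homogenate), then MRSA ATCC33591 (~10⁵ CFU/mL in MHB) added.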

[14] = test system: Staphylococcus aureus; test: Ratio of MIC for Staphylococcus aureus ATCC 33591 using compound preincubated with mouse 50% liver homogenate for 3 hrs to MIC for Staphylococcus aureus ATCC 33591 using non-treated compound; type: functional, organism-based; summary of the method: as §3
[15] = test system: Staphylococcus aureus; test: Induction of membrane depolarization in Staphylococcus aureus ATCC 33591 assessed as increase in fluorescence intensity measured upto 28 mins by DiSC3 staining based fluorescence spectroscopic technique; type: functional, organism-based
Summary of the method: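 Mid-log MRSA washed in 5 mM HEPES pH 7.4 and resuspended in 1:1:1 HEPES (5 mM), glucose (5 mM) and KCl (100 mM). Loaded with DiSC3(5) at 2 µM final, 30 min in the dark. Baseline fluorescence (ex 622/em 670 nm) read 4 min, compound added, monitored to 28 min. Water control; triplicates averaged.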

[16] = test system: Staphylococcus aureus; test: Antibacterial activity against Staphylococcus aureus ATCC 33591 using compound preincubated with mouse 50% liver homogenate for 3 hrs and measured after 24 hrs by tecan-plate reader analysis; type: functional; conditions: ATCC 33591, Liver; summary of the method: as §3
[17] = test system: Staphylococcus aureus; test: Antibacterial activity against methicillin-resistant Staphylococcus aureus R3890 clinical isolate after 24 hrs by tecan plate reader analysis; type: functional; conditions: R3890, 24 h; summary of the method: as §1
[18] = Ratio of EC50 for human A549 cells to MIC for vancomycin-resistant Staphylococcus aureus clinical isolate 1; type: toxicity
[19] = test system: Staphylococcus aureus; test: Bactericidal activity against metabolically inactive stationary phase of methicillin-resistant Staphylococcus aureus ATCC 33591 assessed as bacterial killing at 32 ug/ml incubated for 6 hrs followed by plating on agar plate for 24 hrs by visual counting analysis relative to control; type: functional
[20] = Ratio of EC50 for dog MDCK cells to MIC for vancomycin-resistant Staphylococcus aureus clinical isolate 2; type: toxicity

Which results are given for `CCCCCCNC(=O)C[N+](C)(CCO)CCCCCCCCCCCC[N+](C)(CCO)CC(=O)NCCCCCC.O=C([O-])C(F)(F)F.O=C([O-])C(F)(F)F` (stereo not given)?
MIC [1]: 2 µg/mL; MIC [2]: 128 µg/mL; MIC [3]: 1 to 2 µg/mL; Activity [4]: Dose-dependent effect; Activity [5]: Non-Toxic; Activity [6]: 5 log10CFU/ml; Activity [7]: Non-Toxic; selectivity ratio [8]: 94 to 97; inhibition (INH) [9]: 60%; Activity [10]: >2 log10CFU/ml; Activity [11]: >4 log10CFU/ml; MIC [12]: 2 µg/mL; MIC [13]: 4 µg/mL; Ratio [14]: 2; Activity [15]: Dose-dependent effect; MIC [16]: 4 µg/mL; MIC [17]: 2 µg/mL; selectivity ratio [18]: 94 to 97; Activity [19]: >99%; selectivity ratio [20]: 94 to 97
